An excerpt weighted towards active compounds, which were near 1.9% of everything screened.
Rin1 Abl inh: blocks binding of human Rin1 to Abl | P00519+Q13671 | TR-FRET Rin1/Abl binding, biochemical | inhibition, % at 7.35 µM | 360,000 tested, 0.4% active; in the data active = inhibition above about 5%, passing the limit was not always enough
MBD2 DNA inh: blocks human MBD2 binding to methylated DNA; Q9UBB5; TR-FRET, MBD2 binding to methylated oligonucleotide; inhibition, % at 4.4 µM; 370,000 tested, 0.31% active; AID 686964; in the data active = inhibition above about 13%
LEDGF integ inh: blocks HIV-1 LEDGF/p75-dependent DNA integration | TR-FRET IN-LEDGF/p75 DNA integration, Eu/Cy5 | inhibition, % at 3.7 µM | 370,000 tested, 0.64% active;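 active = inhibition above the screen-wide mean plus 3 SD, cut at about 13% in these data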;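 also: signal is the Cy5 over europium emission ratio at 671 and 618 nm; 0% = plate median of compound wells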
UHRF1 binding: UHRF1 methyl-DNA binding inhibition | Q96T88 | UHRF1 binding to methylated oligo, TR-FRET | inhibition, % at 4.4 µM | 370,000 tested, 0.75% active; in the data active = inhibition above about 21%;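 also: UHRF1 SRA domain binding a hemimethylated CpG hairpin DNA probe; 0% = median of test compound wells and 100% = reference inhibitor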
Target sequence (Q96T88 whole entry, looked up, the tested form may be a part): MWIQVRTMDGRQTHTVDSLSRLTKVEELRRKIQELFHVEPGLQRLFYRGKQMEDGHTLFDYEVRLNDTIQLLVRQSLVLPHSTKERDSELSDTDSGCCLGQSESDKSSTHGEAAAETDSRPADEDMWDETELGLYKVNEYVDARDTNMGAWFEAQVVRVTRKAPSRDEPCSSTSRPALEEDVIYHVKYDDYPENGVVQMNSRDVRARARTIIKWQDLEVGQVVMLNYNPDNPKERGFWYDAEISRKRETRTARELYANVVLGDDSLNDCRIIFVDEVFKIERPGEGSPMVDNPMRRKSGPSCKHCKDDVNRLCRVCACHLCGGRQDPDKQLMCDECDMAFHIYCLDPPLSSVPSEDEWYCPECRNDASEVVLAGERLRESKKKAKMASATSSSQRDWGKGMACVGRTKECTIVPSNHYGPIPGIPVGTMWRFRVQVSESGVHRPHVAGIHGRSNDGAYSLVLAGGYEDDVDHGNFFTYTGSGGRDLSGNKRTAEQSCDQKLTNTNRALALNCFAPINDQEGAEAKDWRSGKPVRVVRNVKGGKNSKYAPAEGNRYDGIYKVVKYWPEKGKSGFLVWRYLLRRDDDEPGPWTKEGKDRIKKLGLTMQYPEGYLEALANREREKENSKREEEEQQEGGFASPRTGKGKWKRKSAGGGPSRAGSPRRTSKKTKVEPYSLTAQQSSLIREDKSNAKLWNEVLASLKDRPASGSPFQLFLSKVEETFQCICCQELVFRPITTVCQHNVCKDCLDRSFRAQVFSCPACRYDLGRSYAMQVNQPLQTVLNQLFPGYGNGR
TDP2 inh: TDP2 (human) inhibition, absorbance primary screen | recombinant TDP2, T5PNP hydrolysis, p-nitrophenol absorbance 415 nm | 370,000 tested, 0.34% active | AID 720702 | inhibition, % at 12.8 µM;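 active = inhibition above the mean of all tested compounds plus 3 SD, set per campaign, cut at about 25% in these data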;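 also: 0% = DMSO with enzyme and 100% = buffer with substrate but no TDP2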
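Assay system: Recombinant human TDP2 | Quantity: 120 nM TDP2 per well | Incubation: 2 h at 37 °C | Signal: Epi absorbance | Evaluation: Percent inhibition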
IN multimer up: activates HIV-1 integrase multimerization in LEDGF counter-screen; shares compounds with LEDGF integ inh; TR-FRET HIV-1 integrase multimerization, biochemical; activation, % at 7.7 µM; 2,000 tested, 17% active; AID 1053131; in the data active = activation above about 8.9%
TR-FRET interf: counter-screen for LEDGF/p75 integration inhibitors: TR-FRET optical interference; shares compounds with LEDGF integ inh; TR-FRET optical interference counterscreen, HIV-1 IN multimerization; inhibition, % at 7.7 µM; 2,000 tested, under 10 active;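 active = inhibition above the mean over all tested compounds plus 3 SD, which no compound reached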;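 also: 0% = integrase with antibodies and DMSO and 100% = antibodies without integrase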
IN-LEDGF confirm: LEDGF/p75-dependent HIV-1 integration inhibition, confirmation; TR-FRET LEDGF/p75-dependent HIV-1 integration, biochemical; inhibition, % at 3.7 µM; shares compounds with LEDGF integ inh; 2,000 tested, 36% active; AID 1053136; in the data active = inhibition above about 14%
* = called active by the depositor; x = no result shown.

SMILES	Rin1 Abl inh	MBD2 DNA inh	LEDGF integ inh	UHRF1 binding	TDP2 inh	IN multimer up	TR-FRET interf	IN-LEDGF confirm
C[C@H]1C(c2ccccc2F)O[C@]2(C[C@H](O)c3ccccc3O2)C[C@@H]1O (some centres not stated)	x	3	9	-4	5	x	x	x
C(=Nc1ccc(N2CCOCC2)cc1)c1c[nH]c2ccccc12	-4	-8	23*	-2	15	-1	3	7
O=C1OC(c2cccs2)=N/C1=C/c1ccc(-c2cccc(C(=O)O)c2)o1	4	8	29*	44*	5	9.5*	-48	15*
CCOCc1nnc(NC(=O)c2ccco2)s1	2	0	3	4	0	x	x	x
O=C(O)CCCNC(=O)/C=C/c1ccco1	1	11	38*	58*	0	38*	-192	87*
Cc1ccc(CN2CCCCC(NC(=O)Nc3cccc(F)c3)C2=O)cc1 (configuration not stated)	x	1	4	-2	10	x	x	x
Cn1nnc(NC(=O)c2ccc([N+](=O)[O-])cc2Cl)n1	2	2	51*	0	10	1	-3	-6
CC(=O)Oc1ccc(C(=O)Nc2cccc(-c3nnc(-c4ccco4)o3)c2)cc1	-1	2	-2	3	7	x	x	x
C(=N\NC1=Nc2cccc3cccc1c23)/c1ccccc1	-2	0	19*	1	-1	0	-1	-7
Cc1nnsc1NC(=O)OCc1ccc(Cl)cc1Cl	1	3	2	5	-14	x	x	x
Cc1ccc(C2CC(c3ccc(Cl)cc3)=NNC2=O)cc1 (configuration not stated)	-1	-5	-1	-3	3	x	x	x
CCCN(CC1CC1)C(=S)NC(=O)c1cc(Br)ccc1Cl	5	-7	17*	-6	-10	0	2	10
Nc1scc2c(C(=O)N/N=C/c3ccc(Cl)cc3)nn(-c3ccccc3)c(=O)c12	5	-3	13*	7	24	4	-15	11
O=S(=O)(N[C@H]1CCCC[C@@H]1N1CCOCC1)c1ccc(Cl)cc1	x	-1	-3	-1	-6	x	x	x
COc1ccccc1/C=C1\SC(=S)N(CCC(=O)Nc2ccc(C(=O)O)c(O)c2)C1=O	-1	2	4	-1	-7	x	x	x
O=c1cc(CSc2nnc(NC3CCCCC3)s2)nc2sccn12	3	3	-8	3	-6	x	x	x
CCOC(=O)C1(Cc2ccccc2)CCN(Cc2ccc(C)cc2)CC1	x	-5	2	-1	10	x	x	x
CCCc1cc(=O)[nH]c(SCC(=O)N(CCC#N)c2ccc3c(c2)OCCO3)n1	5	1	-2	4	-4	x	x	x
COc1cc(NC(=O)c2cc(Cl)ccc2Cl)ccc1-c1cc2ccccc2oc1=O	0	-4	35*	-4	1	1	-6	-3
O=C(CC1CC2CCC1C2)Nc1nc(-c2ccccn2)cs1 (configuration not stated)	-4	0	16*	1	-17	1	-5	-2
Cn1c(N)c(C(=O)COC(=O)c2cc(-c3ccco3)nc3ccccc23)c(=O)n(C)c1=O	0	10	29*	19	-1	22*	-78	62*
CC(=O)NC1CCCCN(Cc2ccc(Cl)cc2)C1=O (configuration not stated)	x	-6	10	-2	-18	x	x	x
C/C(=N/NC(=O)c1ccco1)c1ccc(NC(=O)c2ccc(Br)o2)cc1	-4	2	1	-1	-16	x	x	x
CCCCNC(=O)C1CCCN1C(=O)Nc1cc(C)cc(C)c1 (configuration not stated)	x	-1	1	-2	0	x	x	x
CC1Cc2ccccc2N1C(=O)c1ccc(F)c(S(=O)(=O)N2CCOCC2)c1 (configuration not stated)	3	-2	26*	0	-3	2	-6	4
